In ChEMBL document CHEMBL1131242, “6beta-Acetoxynortropane: a potent muscarinic agonist with apparent selectivity toward M2-receptors” (J Med Chem, 1998):
pKi: −log10 of the molar value.

How the values were obtained:
[1] = molecular target: T1, Neuronal acetylcholine receptor; alpha4/beta2 (Rattus norvegicus) (UniProt P09483+P12390); assay: (§1) The compound was evaluated for percentage inhibition of binding of [3H]- nicotine to Nicotinic acetylcholine receptor alpha4-beta2 in Rat Cerebral Cortical Membranes; format: protein-complex assay; design: concentration or dose not given beside the values; conditions: concentration not given here
Outline: (§2)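 Rat cerebral cortex membranes with 0.2 nM [3H]nicotine in HEPES binding buffer pH 7.4 containing 200 µM diisopropyl fluorophosphate. Incubation was 120 min at 0–4 °C, in triplicate. Nonspecific binding used 1 µM nicotine. Samples were filtered through polyethylenimine-soaked GF/B filters and counted.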

[2] = molecular target: T2, Muscarinic acetylcholine receptor M1 (Rattus norvegicus) (UniProt P08482); assay: Percentage inhibition of binding of [3H]quinuclidinyl benzilate to muscarinic acetylcholine receptor M1 in rat cerebral cortical membranes; format: cell membranes; design: concentration or dose not given beside the values; conditions: Membrane, concentration not given here
T2 sequence (whole entry): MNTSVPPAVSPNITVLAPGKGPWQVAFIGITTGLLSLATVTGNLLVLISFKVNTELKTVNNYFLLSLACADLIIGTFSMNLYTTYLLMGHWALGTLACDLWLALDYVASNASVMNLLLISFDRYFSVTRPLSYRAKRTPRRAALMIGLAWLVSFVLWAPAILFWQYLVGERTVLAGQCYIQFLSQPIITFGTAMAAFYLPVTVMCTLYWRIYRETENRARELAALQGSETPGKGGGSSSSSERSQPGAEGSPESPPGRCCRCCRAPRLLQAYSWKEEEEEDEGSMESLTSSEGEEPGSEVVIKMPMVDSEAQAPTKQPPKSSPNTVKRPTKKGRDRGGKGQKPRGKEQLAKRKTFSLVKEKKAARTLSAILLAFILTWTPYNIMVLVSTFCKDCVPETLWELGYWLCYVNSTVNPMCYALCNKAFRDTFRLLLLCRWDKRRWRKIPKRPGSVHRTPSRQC
Outline: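 Rat cerebral cortex membranes were homogenised in 50 mM Tris-HCl pH 7.4 and diluted in HEPES binding buffer. They were incubated with 0.2 nM [3H]quinuclidinyl benzilate in 20 mM HEPES pH 7.4 with 10 mM MgCl2 and 100 mM NaCl for 30 min at 37 °C, in triplicate. Nonspecific binding used 1 µM atropine. Filtration was followed by scintillation counting.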

[3] = molecular target: T1, Neuronal acetylcholine receptor; alpha4/beta2 (Rattus norvegicus); assay: Inhibition of binding of [3H]nicotine to Nicotinic acetylcholine receptor alpha4-beta2 in rat cerebral cortical membranes at 100 uM concentration; format: cell membranes; conditions: Membrane
Outline: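 [3H]nicotine (0.2 nM) binding to rat cortical membranes, with 200 µM diisopropyl fluorophosphate, 120 min at 0–4 °C, triplicate. Nonspecific binding with 1 µM nicotine. Percent inhibition at 100 µM test agent; mean ± SEM, n = 4.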

[4] = molecular target: T3, Neuronal acetylcholine receptor; alpha4/beta2 (Rattus norvegicus, UniProt P09483+P12390); assay: as §1; format: protein-complex assay; outline: as §2
T3 sequence (P09483 whole entry): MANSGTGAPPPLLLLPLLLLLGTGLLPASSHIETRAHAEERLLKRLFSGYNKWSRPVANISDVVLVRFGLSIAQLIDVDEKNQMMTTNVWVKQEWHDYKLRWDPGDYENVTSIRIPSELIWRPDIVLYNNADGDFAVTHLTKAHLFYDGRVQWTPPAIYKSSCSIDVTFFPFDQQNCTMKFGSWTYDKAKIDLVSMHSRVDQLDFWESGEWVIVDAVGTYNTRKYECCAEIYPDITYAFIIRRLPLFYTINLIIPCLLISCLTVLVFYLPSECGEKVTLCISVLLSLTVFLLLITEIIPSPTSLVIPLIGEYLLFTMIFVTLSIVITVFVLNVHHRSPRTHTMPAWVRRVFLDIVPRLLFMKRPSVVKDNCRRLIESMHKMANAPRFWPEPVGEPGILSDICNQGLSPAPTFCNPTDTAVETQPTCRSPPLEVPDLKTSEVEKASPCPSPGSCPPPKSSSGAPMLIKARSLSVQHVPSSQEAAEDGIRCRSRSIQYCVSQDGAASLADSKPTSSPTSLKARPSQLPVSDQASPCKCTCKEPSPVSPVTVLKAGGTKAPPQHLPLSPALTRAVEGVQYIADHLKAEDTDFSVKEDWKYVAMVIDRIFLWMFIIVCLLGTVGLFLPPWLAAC
T3 sequence (P12390 whole entry): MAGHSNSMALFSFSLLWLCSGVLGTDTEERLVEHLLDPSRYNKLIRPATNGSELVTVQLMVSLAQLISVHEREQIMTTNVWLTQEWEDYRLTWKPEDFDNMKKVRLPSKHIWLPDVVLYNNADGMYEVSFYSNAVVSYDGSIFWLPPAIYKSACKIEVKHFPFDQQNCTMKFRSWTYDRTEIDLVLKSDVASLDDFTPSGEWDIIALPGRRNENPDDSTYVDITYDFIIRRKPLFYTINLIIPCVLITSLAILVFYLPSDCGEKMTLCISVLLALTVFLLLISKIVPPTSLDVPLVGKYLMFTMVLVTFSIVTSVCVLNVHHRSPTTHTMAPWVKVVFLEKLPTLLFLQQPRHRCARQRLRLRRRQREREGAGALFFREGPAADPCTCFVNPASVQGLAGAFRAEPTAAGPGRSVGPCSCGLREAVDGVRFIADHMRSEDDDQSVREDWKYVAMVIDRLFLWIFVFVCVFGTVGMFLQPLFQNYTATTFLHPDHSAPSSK

[5] = molecular target: T3, Neuronal acetylcholine receptor; alpha4/beta2; assay: Inhibition of binding of [3H]nicotine to Nicotinic acetylcholine receptor alpha4-beta2 in rat cerebral cortical membranes; format: cell membranes, Membrane; outline: as §2

Q: With COC(=O)C1CC2NC1CCC2=O (stereo unspecified) as the compound, how does the inhibition [1] read?
A: 15%

Q: And the inhibition [2]?
A: 0%

Q: And the inhibition [3]?
A: 15%

Q: CCSC1CCC2NC1CC2C(=O)OC (stereo unspecified) was tested. Which inhibition [1] did it give?
A: 50%

Q: What about the inhibition [2] of the same compound?
A: 7%

Q: And the inhibition [3]?
A: 50%

Q: For CC(=O)OC1CC2CC(=O)CC1N2C (stereo unspecified), which inhibition [1] is on record?
A: 5%

Q: What about the inhibition [2] of the same compound?
A: 0%

Q: And the inhibition [3]?
A: 5%

Q: What does the source list for CC(=O)O[C@@H]1CCC2CCC1N2 (stereo partly specified)?
A: pKi [4]: 4.62; pKi [5]: 4.62

Q: Which results are given for CC(=O)OC1CC2CC(=O)CC1N2 (stereo unspecified)?
A: inhibition [1]: 13%; inhibition [2]: 11%; inhibition [3]: 13%

Q: How did the pKi [4] turn out when COC(=O)[C@H]1CC2NC1CC[C@H]2O (stereo partly specified) was run?
A: 4.19

Q: What about the pKi [5] of the same compound?
A: 4.19

Q: For COC(=O)[C@H]1CC2NC1CC[C@@H]2OC(C)=O (stereo partly specified), which inhibition [1] is on record?
A: 13%

Q: What about the inhibition [2] of the same compound?
A: 1%

Q: And the inhibition [3]?
A: 13%

Q: What does the source list for CC(=O)O[C@H]1CCC2CCC1N2 (stereo partly specified)?
A: pKi [4]: 4.49; pKi [5]: 4.49
